Only some compounds are listed: those with a hit (about 1.9% of all), similar ones and a draw of the others.
UBC13 inh – UBC13 polyubiquitin chain formation inhibitors, primary screen, biochemical, TR-FRET, uHTS; 330,000 compounds, 0.47% hits; inhibition, % at 20 µM; in the data active = inhibition above about 45%, passing the limit was not always enough; inconclusive = no clear call, values can overlap the other calls
proCasp7 act – procaspase-7 activators, primary screen, counter-screen for procaspase-3 activator project, biochemical, absorbance, HTS, human | Caspase-7 (Homo sapiens), P55210 | activation, % at 8.5 µM | 330,000 compounds, 0.093% hits | recombinant procaspase-7, Ac-DEVD-pNA absorbance 405 nm; D23A/D198A/D206A triple mutant, cannot self-cleave; scale: DMSO 0, 5 µM enzyme 100 | AID 463210, 2010;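 active = percent activation above the screen-wide mean plus 3 SD, cut at about 25% in these data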
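Assay system: Uncleavable procaspase-7 mutant enzyme | Input: 2 µM procaspase-7 mutant as dispensed | Timing: 1 h compound preincubation, 2 h substrate cleavage, 25 °C | Repeats: One well per compound | Control set: DMSO wells as 0%, DMSO with 5 µM added PC-7 as 100% | Technique: Epi-absorbance of released pNA at 405 nm, two timepoints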
IDE inh – human IDE inhibitors in live cells, primary screen, fluorescence polarization, HEK cells, FAbetaB substrate. Insulin-degrading enzyme (Homo sapiens), P14735. FAbetaB cleavage. inhibition, % at 5.59 µM. 320,000 compounds, 0.41% hits. AID 434962, 2010;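 active = percent inhibition above the average of all tested compounds plus 3 SD, set per screening campaign, cut at about 16% in these data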;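 also: IDE supplied by intact live HEK cells; FP after avidin binding of uncleaved biotin substrate so inhibition keeps polarization high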
Target sequence (P14735 whole entry, looked up): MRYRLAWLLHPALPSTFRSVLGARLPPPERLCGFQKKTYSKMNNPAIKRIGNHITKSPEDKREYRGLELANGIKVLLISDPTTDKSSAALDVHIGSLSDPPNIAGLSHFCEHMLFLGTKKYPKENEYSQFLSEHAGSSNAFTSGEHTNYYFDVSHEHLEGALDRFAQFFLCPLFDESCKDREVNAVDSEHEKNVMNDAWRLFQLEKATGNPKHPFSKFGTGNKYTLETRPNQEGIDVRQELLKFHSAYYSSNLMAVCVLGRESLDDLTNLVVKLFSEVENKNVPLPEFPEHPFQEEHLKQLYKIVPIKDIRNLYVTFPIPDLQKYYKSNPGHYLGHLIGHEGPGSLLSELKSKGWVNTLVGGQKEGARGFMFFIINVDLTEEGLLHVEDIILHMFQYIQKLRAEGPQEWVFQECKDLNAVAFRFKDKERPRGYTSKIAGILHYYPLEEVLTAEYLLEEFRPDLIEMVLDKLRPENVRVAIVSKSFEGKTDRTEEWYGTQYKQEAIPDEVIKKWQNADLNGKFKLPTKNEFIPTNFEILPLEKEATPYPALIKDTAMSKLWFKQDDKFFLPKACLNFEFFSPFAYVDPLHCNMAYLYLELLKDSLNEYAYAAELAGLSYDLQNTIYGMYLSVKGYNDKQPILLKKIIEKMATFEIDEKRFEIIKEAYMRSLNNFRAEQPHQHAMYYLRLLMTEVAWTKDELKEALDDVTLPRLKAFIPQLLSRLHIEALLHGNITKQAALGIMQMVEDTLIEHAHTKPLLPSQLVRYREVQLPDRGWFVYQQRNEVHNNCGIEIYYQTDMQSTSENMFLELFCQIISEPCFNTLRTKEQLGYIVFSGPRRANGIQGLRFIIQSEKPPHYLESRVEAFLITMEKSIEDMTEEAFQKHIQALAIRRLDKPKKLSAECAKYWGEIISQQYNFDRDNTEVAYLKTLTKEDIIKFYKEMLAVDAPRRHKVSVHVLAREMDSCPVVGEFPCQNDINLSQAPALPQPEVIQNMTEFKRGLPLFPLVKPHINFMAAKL
PHOSPHO1 inh – PubChem AID 1565; 290,000 compounds, 1.1% hits; Phosphoethanolamine/phosphocholine phosphatase (Homo sapiens), Q8TCT1; recombinant PHOSPHO1, absorbance phosphatase assay; inhibition, % at 13.3 µM; in the data active = inhibition above about 60%
procasp3 activ – activators of human procaspase-3 D3A mutant, primary screen, biochemical, absorbance, PC-3 D3A mutant, single concentration; recombinant procaspase-3 D3A, Ac-DEVD-pNA absorbance 405 nm; 330,000 compounds, 0.11% hits; Caspase-3 (Homo sapiens), P42574; activation, % at 8.5 µM;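 active = activation above the mean of all tested compounds plus 3 SD, cut at about 21% in these data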
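Technique: 405 nm absorbance of p-nitroaniline, reads at 0 and 120 min; Test system: Procaspase-3 D3A mutant; Incubation: 1 h enzyme-compound preincubation, then 2 h substrate reaction, 25 °C; Repeats: singlicate, each compound tested once; Benchmarks: low control DMSO wells, high control DMSO plus 5 µM PC-3 D3A.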
IDE act – human IDE activators in live cells, primary screen, fluorescence polarization, HEK cells, FAbeta-B substrate | Insulin-degrading enzyme (Homo sapiens), P14735 | FAbeta-B cleavage; 0% vehicle, 100% cell-free pure enzyme wells | activation, % at 5.96 µM | 340,000 compounds, 0.073% hits | AID 493087, 2011;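 active = activation above the mean of all tested compounds plus 3 SD, set per screening campaign, cut at about 17% in these data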
A number is an active result; 0 = inactive; ? = inconclusive; - = no result given.

SMILES	UBC13 inh	proCasp7 act	IDE inh	PHOSPHO1 inh	procasp3 activ	IDE act
CCc1c(C(C)S(=O)(=O)c2ccc(C)cc2)[nH]c(=O)n1-c1ccc(C)cc1 (stereo unspecified)	0	0	0	90	0	0
O=C(c1ccco1)N1CCN(c2ncnc3c2[nH]c2ccc(Cl)cc23)CC1	0	0	67	0	0	-
COC(=O)Cc1c(C)nc2nc(NCc3ccc(Cl)cc3)[nH]n2c1=O	0	0	0	80.2	0	0
COC(=O)C1=NN(c2ccccc2)C2(S1)SC(C(C)=O)=C(C)N2c1ccccc1 (stereo unspecified)	0	0	0	0	0	0
Cc1ccc(-n2c(C)cc(/C([O-])=C(/C(=S)Nc3ccc(F)c(Cl)c3)[n+]3ccccc3)c2C)cc1	0	0	0	84	0	0
O=C(Nc1ccc2c(c1)CCC2)C1CCCN(c2ncccn2)C1 (stereo unspecified)	0	0	0	0	0	0
Cc1cc(C)n2nc3nc4c(cc3c2n1)CCCC4	0	0	0	98	0	0
N#CC1=C2SCN(Cc3ccccc3)CN2C(=O)CC1c1ccc2c(c1)OCO2 (stereo unspecified)	0	0	0	63.2	0	0
Cc1ccc2[nH]c(=O)c(CNC(C)C)cc2c1	0	0	0	62.1	0	0
Cn1c(SCC(=O)Nc2cccnc2Cl)nnc1-c1ccco1	0	0	0	-	0	0
Oc1ccc(/C=N/Nc2cccc3cccnc23)c(O)c1	0	0	0	0	0	0
Nn1c(C2COc3ccccc3O2)n[nH]c1=S (stereo unspecified)	0	0	0	78	0	0
CCOC(=O)c1c(C)[nH]c(N=Nc2ccc(C)cc2C)c1C	0	0	0	64.8	0	0
O=c1c2c3n(c(=S)nc2[nH]n1-c1ccccc1)CCCCC3	0	0	0	82	0	0
O=C(NN1C(=O)C2C3C=CC(C4CC34)C2C1=O)c1ccc(Cl)c(Cl)c1 (stereo unspecified)	0	0	0	0	0	0
CC(=O)Nc1ccc(OS(=O)(=O)c2cc(Cl)ccc2C)cc1	0	0	0	0	0	0
O=C(Nc1ccc(NC(=S)NC(=O)c2ccco2)cc1)c1ccccc1	0	0	0	0	0	0
CCCCCCCC/C=C\CCCCCCCC(=O)NCCc1ccc(O)c(O)c1	0	0	0	-	0	17.4
COc1ccc(NC(=O)C(C)Sc2ccccc2)cc1 (stereo unspecified)	0	0	0	62	0	0
COc1ccc(NC(=O)C2CCN(S(=O)(=O)c3ccc4c(c3)CC(C)N4C(C)=O)CC2)cc1OC (stereo unspecified)	0	0	0	0	0	77
CC(=O)Nc1ccc(NC(=O)c2c(C)nn(Cc3ccccc3Cl)c2C)cc1	0	0	0	0	0	0
O=C1c2ccccc2-c2cccc(C(=O)N3CCN(C(=O)c4ccccc4)CC3)c21	0	0	0	60	0	0
O=C(N/N=C/c1ccc(OC(=O)c2ccc([N+](=O)[O-])cc2)cc1)c1cccnc1	0	0	0	63	0	0
Cc1ccc(CN2C(=O)/C(=C\c3ccc(C(=O)NCc4cccnc4)cc3)Oc3ccccc32)cc1	0	0	0	0	26.9	-
CCC(C)(C)n1nnnc1C(c1cc2cccc(C)c2[nH]c1=O)N1CCCC1 (stereo unspecified)	0	0	0	0	0	0
SMILES	UBC13 inh	proCasp7 act	IDE inh	PHOSPHO1 inh	procasp3 activ	IDE act
CCN(CC)c1ccc(-c2nc3cnccn3c2NC2CCCC2)cc1	0	0	0	62.3	0	0
Cc1ccc(C(=O)NNC(=O)CCCN2C(=O)/C(=C/c3ccccc3Cl)SC2=S)cc1	0	0	0	0	0	0
COc1ccc(S(=O)(=O)N2CCOC23CCN(S(=O)(=O)c2cc(C)ccc2OC)CC3)cc1	0	0	0	-	0	0
CCOC(=O)Cc1nnc(NC(=O)CSc2nnc3c4ccccc4n(C(C)C)c3n2)s1	0	0	0	0	0	0
COc1ccc(C(=O)NC(=S)Nc2ccc3[nH]c(=O)[nH]c3c2)cc1	0	0	0	0	0	0
C[C@]12C=CC(=O)C=C1CC[C@@H]1[C@@H]2[C@@H](O)C[C@@]2(C)[C@H]1CC[C@]2(O)C(=O)COC(=O)CCC(=O)NCCc1ccc(O)cc1	0	-	-	0	-	0
CCCCN(CC)C(=O)Cn1ncc2c3ccccc3n(CCC)c2c1=O	0	-	-	0	-	0
CCc1[nH]c(=O)[nH]c1C(C)S(=O)(=O)c1ccc(C)cc1 (stereo unspecified)	0	0	0	0	0	0
COc1cc(OC)c(-c2c3cc(O)c(=O)cc-3oc3cc(O)c(O)cc23)cc1OC	0	0	0	0	0	41
COc1cc2[nH]c(=S)nc(NCCC(C)C)c2cc1OC	0	0	0	0	0	0
S=c1nc(-c2ccccc2)n(Cc2ccco2)c2c1CCCC2	-	-	-	89	-	-
CC(=O)Oc1cc2c(C(C)=O)coc2c2ccccc12	0	0	0	0	0	0
CC(=O)OCC(=O)C1(O)CCC2C3CCC4=CC(=O)CCC4(C)C3C(O)CC21C (stereo unspecified)	-	-	-	-	-	0
O=c1c2ccccc2sn1-c1cc(S(=O)(=O)N2CCOCC2)ccc1N1CCCC1	0	0	51	0	0	0
Oc1ccc(CNc2ccccc2F)c2cccnc12	0	0	0	97.1	0	0
O=C1CNC(=O)/C(=C\c2ccccc2)N1	0	0	0	0	0	0
N#CC1=C2SCN(Cc3ccccc3)CN2C(=O)CC1c1cccs1 (stereo unspecified)	0	0	0	67.5	0	0
O=C(CN1C(=O)/C(=C\c2ccccc2Cl)Oc2ccccc21)NCc1cccnc1	0	0	0	0	0	0
NC(=O)c1nc(C(=O)N2CCCCC2)c2ccccc2n1	0	0	0	-	0	0

Screening results from PubChem BioAssay.
